Source: article PMC5760440 (Journal of immunology (Baltimore, Md. : 1950), 2017)
Ends that are not written are not given here.

How the values were obtained:
A/J mice = test: Induction of myocarditis by immunization with SERCA2a peptides, histology; assay type: in vivo, mouse; settings: individual peptide/CFA + PT; for Total inflammatory foci (Mean ± SEM): day 21, H&E heart sections; for Severity of lesions, Ventricle, Number of animals affected (%), Mild / Severity of lesions, Atria, Number of animals affected (%), Normal / Severity of lesions, Ventricle, Number of animals affected (%), Normal / Severity of lesions, Atria, Number of animals affected (%), Severe / Severity of lesions, Ventricle, Number of animals affected (%), Severe / Severity of lesions, Atria, Number of animals affected (%), Mild: day 21, H&E; for Severity of lesions, Ventricle, Number of animals affected (%), Mild / Severity of lesions, Atria, Number of animals affected (%), Mild: mild = 1–5 foci; for Severity of lesions, Atria, Number of animals affected (%), Normal / Severity of lesions, Ventricle, Number of animals affected (%), Normal: normal = 0 foci; for Severity of lesions, Atria, Number of animals affected (%), Severe / Severity of lesions, Ventricle, Number of animals affected (%), Severe: severe = 26 foci and above
Procedure, shortened: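 Mice got peptide/CFA emulsion (M. tuberculosis H37RA extract 5 mg/ml), 50–100 μg individual peptide, s.c. at inguinal and sternum sites on days 0 and 7. Pertussis toxin 100 ng/mouse i.p. on days 0 and 2. Controls: untreated, CFA+PT. Organs harvested day 21, formalin-fixed, 5 μm H&E sections ~150 μm apart. Blinded foci counts scored 0 / 1–5 / 6–25 / ≥26.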

LNCs = test: Cytokine secretion by restimulated LNCs, cytokine bead array; assay type: cell-based, mouse; settings: supernatants of LNCs from mice immunized with the named peptide (Fig. S2c)

## SERCA2a 161-180: N-terminally acetylated 20-mer peptide of SERCA2a, residues 161-180 (Ac-ADIRLTSIKSTTLRVDQSIL; UniProt P16615 161-180, looked up, fragment)
A/J mice; SEM
  Total inflammatory foci (Mean ± SEM): 2.50 ± 0.64
A/J mice
  Severity of lesions, Ventricle, Number of animals affected (%), Mild: 3 (30) %
  Severity of lesions, Atria, Number of animals affected (%), Normal: 6
  Severity of lesions, Ventricle, Number of animals affected (%), Normal: 7
  Severity of lesions, Atria, Number of animals affected (%), Severe: 0 (0) %
  Severity of lesions, Ventricle, Number of animals affected (%), Severe: 0 (0) %
LNCs
  Cytokine pattern of peptides inducing mild disease: underproduction of both IFN-γ and IL-17A

## SERCA2a 601-620: N-terminally acetylated 20-mer peptide of SERCA2a, residues 601-620 (Ac-PPRIEVASSVKLCRQAGIRV; UniProt P16615 601-620, looked up, fragment)
A/J mice
  Total inflammatory foci (Mean ± SEM): 0
  Severity of lesions, Atria, Number of animals affected (%), Mild: 0 (0) %
  Severity of lesions, Ventricle, Number of animals affected (%), Mild: 0 (0) %
  Severity of lesions, Atria, Number of animals affected (%), Normal: 5
  Severity of lesions, Ventricle, Number of animals affected (%), Normal: 5
  Severity of lesions, Atria, Number of animals affected (%), Severe: 0 (0) %
  Severity of lesions, Ventricle, Number of animals affected (%), Severe: 0 (0) %

## SERCA2a 481-500: N-terminally acetylated 20-mer peptide of SERCA2a, residues 481-500 (Ac-KEFTLEFSRDRKSMSVYCTP; UniProt P16615 481-500, looked up, fragment)
A/J mice
  Total inflammatory foci (Mean ± SEM): 0
  Severity of lesions, Atria, Number of animals affected (%), Mild: 0 (0) %
  Severity of lesions, Ventricle, Number of animals affected (%), Mild: 0 (0) %
  Severity of lesions, Atria, Number of animals affected (%), Normal: 5
  Severity of lesions, Ventricle, Number of animals affected (%), Normal: 5
  Severity of lesions, Atria, Number of animals affected (%), Severe: 0 (0) %
  Severity of lesions, Ventricle, Number of animals affected (%), Severe: 0 (0) %

## SERCA2a 951-970: N-terminally acetylated 20-mer peptide of SERCA2a, residues 951-970 (Ac-PLPLIFQITPLNVTQWLMVL; UniProt P16615 951-970, looked up, fragment)
A/J mice; SEM
  Total inflammatory foci (Mean ± SEM): 40.00 ± 39.00
A/J mice
  Severity of lesions, Atria, Number of animals affected (%), Mild: 1 (10) %
  Severity of lesions, Ventricle, Number of animals affected (%), Mild: 0 (0) %
  Severity of lesions, Atria, Number of animals affected (%), Normal: 8
  Severity of lesions, Ventricle, Number of animals affected (%), Normal: 9
  Severity of lesions, Atria, Number of animals affected (%), Severe: 1 (10) %
  Severity of lesions, Ventricle, Number of animals affected (%), Severe: 1 (10) %

## SERCA2a 171-190: N-terminally acetylated 20-mer peptide of SERCA2a, residues 171-190 (Ac-TTLRVDQSILTGESVSVIKH; UniProt P16615 171-190, looked up, fragment)
A/J mice; SEM
  Total inflammatory foci (Mean ± SEM): 2.00 ± 0.00
A/J mice
  Severity of lesions, Atria, Number of animals affected (%), Mild: 1 (20) %
  Severity of lesions, Ventricle, Number of animals affected (%), Mild: 1 (20) %
  Severity of lesions, Atria, Number of animals affected (%), Normal: 4
  Severity of lesions, Ventricle, Number of animals affected (%), Normal: 4
  Severity of lesions, Atria, Number of animals affected (%), Severe: 0 (0) %
  Severity of lesions, Ventricle, Number of animals affected (%), Severe: 0 (0) %

## SERCA2a 591-610: N-terminally acetylated 20-mer peptide of SERCA2a, residues 591-610 (Ac-TFVGCVGMLDPPRIEVASSV; UniProt P16615 591-610, looked up, fragment)
A/J mice
  Total inflammatory foci (Mean ± SEM): 0
  Severity of lesions, Atria, Number of animals affected (%), Mild: 0 (0) %
  Severity of lesions, Ventricle, Number of animals affected (%), Mild: 0 (0) %
  Severity of lesions, Atria, Number of animals affected (%), Normal: 5
  Severity of lesions, Ventricle, Number of animals affected (%), Normal: 5
  Severity of lesions, Atria, Number of animals affected (%), Severe: 0 (0) %
  Severity of lesions, Ventricle, Number of animals affected (%), Severe: 0 (0) %

## SERCA2a 821-840: N-terminally acetylated 20-mer peptide of SERCA2a, residues 821-840 (Ac-RNPKEPLISGWLFFRYLAIG; UniProt P16615 821-840, looked up, fragment)
A/J mice
  Total inflammatory foci (Mean ± SEM): 0
  Severity of lesions, Atria, Number of animals affected (%), Mild: 0 (0) %
  Severity of lesions, Ventricle, Number of animals affected (%), Mild: 0 (0) %
  Severity of lesions, Atria, Number of animals affected (%), Normal: 5
  Severity of lesions, Ventricle, Number of animals affected (%), Normal: 5
  Severity of lesions, Atria, Number of animals affected (%), Severe: 0 (0) %
  Severity of lesions, Ventricle, Number of animals affected (%), Severe: 0 (0) %

## SERCA2a 31-50: N-terminally acetylated 20-mer peptide of SERCA2a, residues 31-50 (Ac-KLKERWGSNELPAEEGKTLL; UniProt P16615 31-50, looked up, fragment)
A/J mice; SEM
  Total inflammatory foci (Mean ± SEM): 8.00 ± 0.00
A/J mice
  Severity of lesions, Atria, Number of animals affected (%), Mild: 0 (0) %
  Severity of lesions, Ventricle, Number of animals affected (%), Mild: 0 (0) %
  Severity of lesions, Atria, Number of animals affected (%), Normal: 5
  Severity of lesions, Ventricle, Number of animals affected (%), Normal: 4
  Severity of lesions, Atria, Number of animals affected (%), Severe: 0 (0) %
  Severity of lesions, Ventricle, Number of animals affected (%), Severe: 0 (0) %
LNCs
  Cytokine pattern of peptides inducing mild disease: produced mainly IFN-γ

## SERCA2a 311-330: N-terminally acetylated 20-mer peptide of SERCA2a, residues 311-330 (Ac-LPAVITTCLALGTRRMAKKN; UniProt P16615 311-330, looked up, fragment)
A/J mice
  Total inflammatory foci (Mean ± SEM): 0
  Severity of lesions, Atria, Number of animals affected (%), Mild: 0 (0) %
  Severity of lesions, Ventricle, Number of animals affected (%), Mild: 0 (0) %
  Severity of lesions, Atria, Number of animals affected (%), Normal: 5
  Severity of lesions, Ventricle, Number of animals affected (%), Normal: 5
  Severity of lesions, Atria, Number of animals affected (%), Severe: 0 (0) %
  Severity of lesions, Ventricle, Number of animals affected (%), Severe: 0 (0) %

## SERCA2a 471-490: N-terminally acetylated 20-mer peptide of SERCA2a, residues 471-490 (Ac-CNSVIKQLMKKEFTLEFSRD; UniProt P16615 471-490, looked up, fragment)
A/J mice
  Total inflammatory foci (Mean ± SEM): 0
  Severity of lesions, Atria, Number of animals affected (%), Mild: 0 (0) %
  Severity of lesions, Ventricle, Number of animals affected (%), Mild: 0 (0) %
  Severity of lesions, Atria, Number of animals affected (%), Normal: 5
  Severity of lesions, Ventricle, Number of animals affected (%), Normal: 5
  Severity of lesions, Atria, Number of animals affected (%), Severe: 0 (0) %
  Severity of lesions, Ventricle, Number of animals affected (%), Severe: 0 (0) %
